Assays:
[1] = Toxicity in Sprague-Dawley rat assessed as inhibition of granulopoiesis by measuring reduction in neutrophil count at 30 mg/kg, po administered daily for 5 days measured on day 6 by microscopic analysis relative to control; assay type: organism-based; set-up: scale not given: the % may be the effect or the level left; settings: in vivo, 144 h, time 6 day
Outline: (§1)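 Male Sprague-Dawley rats, n = 10 per group: docetaxel 5 mg/kg i.v. once, or oral inhibitor daily for 5 days (30, 50 or 7 mg/kg depending on agent), alone or combined with docetaxel, against vehicles. Total neutrophil and platelet counts in blood collected on day 6; Tukey-Kramer test versus vehicle.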

[2] = target: Induced myeloid leukemia cell differentiation protein Mcl-1 (Homo sapiens, UniProt Q07820); test: Binding affinity to MCL-1 (unknown origin) assessed as dissociation constant incubated for 1 hrs by TR-FRET assay
Induced myeloid leukemia cell differentiation protein Mcl-1, sequence (Q07820 whole entry): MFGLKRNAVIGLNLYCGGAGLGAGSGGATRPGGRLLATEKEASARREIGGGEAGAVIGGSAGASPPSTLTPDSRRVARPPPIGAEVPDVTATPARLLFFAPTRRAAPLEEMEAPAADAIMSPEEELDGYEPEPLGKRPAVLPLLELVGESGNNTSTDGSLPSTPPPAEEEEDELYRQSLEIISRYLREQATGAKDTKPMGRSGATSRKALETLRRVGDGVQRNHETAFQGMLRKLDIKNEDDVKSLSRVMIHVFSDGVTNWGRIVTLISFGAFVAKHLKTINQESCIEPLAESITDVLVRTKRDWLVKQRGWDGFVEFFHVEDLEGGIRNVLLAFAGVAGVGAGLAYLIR

[3] = target: Bcl-2-like protein 1 (Homo sapiens, UniProt Q07817); test: Binding affinity to Bcl-xl (unknown origin) assessed as dissociation constant incubated for 1 hrs by TR-FRET assay
Bcl-2-like protein 1, sequence (Q07817 whole entry): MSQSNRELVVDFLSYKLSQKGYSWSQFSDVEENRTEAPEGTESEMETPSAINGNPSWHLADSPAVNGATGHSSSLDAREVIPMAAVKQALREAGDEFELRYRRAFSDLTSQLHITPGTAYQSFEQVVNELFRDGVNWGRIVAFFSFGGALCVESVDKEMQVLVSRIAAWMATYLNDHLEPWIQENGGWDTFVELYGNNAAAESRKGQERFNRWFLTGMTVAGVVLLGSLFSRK

[4] = target: T1, Bcl-2-like protein 2 (Homo sapiens, UniProt Q92843); test: Binding affinity to BCL-W (unknown origin) assessed as dissociation constant incubated for 1 hrs by TR-FRET assay
T1 sequence (Q92843 whole entry): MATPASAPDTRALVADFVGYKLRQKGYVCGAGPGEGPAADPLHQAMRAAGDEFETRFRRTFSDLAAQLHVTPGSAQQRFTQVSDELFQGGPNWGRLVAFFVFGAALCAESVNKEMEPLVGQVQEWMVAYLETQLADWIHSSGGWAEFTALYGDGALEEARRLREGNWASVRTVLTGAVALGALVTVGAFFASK

[5] = tested on: MOLT-4; test: Antiproliferative activity against Bcl-xl dependent human MOLT-4 cells assessed as reduction in cell viability by measuring effect concentration by CellTiter-Glo reagent based assay; assay type: functional
[6] = Toxicity in Sprague-Dawley rat assessed as inhibition of granulopoiesis by measuring reduction in neutrophil count at 30 mg/kg, po administered daily for 5 days measured on day 6 in the presence of docetaxel by microscopic analysis relative to control; assay type: organism-based; settings: in vivo, 144 h, time 6 day; outline: as §1
[7] = target: Apoptosis regulator Bcl-2 (Homo sapiens, UniProt P10415); test: Binding affinity to Bcl-2 (unknown origin) assessed as dissociation constant incubated for 1 hrs by TR-FRET assay
Apoptosis regulator Bcl-2, sequence (P10415 whole entry): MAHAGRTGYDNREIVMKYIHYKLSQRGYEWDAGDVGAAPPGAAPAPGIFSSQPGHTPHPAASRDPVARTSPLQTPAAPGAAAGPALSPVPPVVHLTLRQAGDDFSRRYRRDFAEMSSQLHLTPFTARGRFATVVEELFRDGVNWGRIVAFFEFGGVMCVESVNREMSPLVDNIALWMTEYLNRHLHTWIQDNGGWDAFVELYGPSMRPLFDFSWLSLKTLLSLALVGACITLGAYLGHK

[8] = Toxicity in Sprague-Dawley rat assessed as inhibition of […] by measuring reduction in circulating platelets at 30 mg/kg, po administered daily for 5 days and measured on day 6 by microscopic analysis; assay type: organism-based; settings: in vivo, 144 h, time 6 day; outline: as §1
[9] = Toxicity in Sprague-Dawley rat assessed as inhibition of granulopoiesis by measuring reduction in neutrophil count at 50 mg/kg, po administered daily for 5 days measured on day 6 by microscopic analysis relative to control; assay type: organism-based; set-up: scale not given: the % may be the effect or the level left; settings: in vivo, 144 h, time 6 day; outline: as §1
[10] = Toxicity in Sprague-Dawley rat assessed as inhibition of […] by measuring reduction in circulating platelets at 50 mg/kg, po administered daily for 5 days and measured on day 6 by microscopic analysis; assay type: organism-based; settings: in vivo, 144 h, time 6 day; outline: as §1
[11] = Toxicity in Sprague-Dawley rat assessed as inhibition of granulopoiesis by measuring reduction in neutrophil count at 50 mg/kg, po administered daily for 5 days measured on day 6 in presence of docetaxel by microscopic analysis relative to control; assay type: organism-based; settings: in vivo, 144 h, time 6 day; outline: as §1

Row | Structure (SMILES) | Activity [1] | Ki [2] | Ki [3] | Ki [4] | EC50 [5] | Activity [6] | Ki [7] | Activity [8] | Activity [9] | Activity [10] | Activity [11]
1 | CC1(C)CCC(CN2CCN(c3ccc(C(=O)NS(=O)(=O)c4ccc(N[C@H](CCN5CCOCC5)CSc5ccccc5)c(S(=O)(=O)C(F)(F)Cl)c4)cc3)CC2)=C(c2ccc(Cl)cc2)C1 | 41% | > 3900 nM | 0.463 nM | 2 nM | 134 nM | Toxic | 0.048 nM | Toxic | – | – | –
2 | CO[C@H]1CC[C@H](CNc2ccc(S(=O)(=O)NC(=O)c3ccc(N4CCN(CC5=C(c6ccc(Cl)cc6)CC(C)(C)CC5)CC4)cc3Oc3cnc4[nH]ccc4c3)cc2[N+](=O)[O-])CC1 [A-1211212] | – | > 444 nM | 14 nM | 852 nM | > 5000 nM | – | < 0.01 nM | – | 41% | Non-Toxic | Toxic

From ChEMBL document CHEMBL5705901, “Exploiting selective BCL-2 family inhibitors to dissect cell survival dependencies and define improved strategies for cancer therapy” (Sci Transl Med, 2015)
